From ChEMBL document CHEMBL4371059 (J Med Chem, 2019) come the findings set out here.

Active and inactive are the calls of the source. The rule behind the calls is not given here.

Assay [1] concerns the target T1, Sigma intracellular receptor 2 (Rattus norvegicus) (UniProt Q5U3Y7).
T1 sequence (whole entry): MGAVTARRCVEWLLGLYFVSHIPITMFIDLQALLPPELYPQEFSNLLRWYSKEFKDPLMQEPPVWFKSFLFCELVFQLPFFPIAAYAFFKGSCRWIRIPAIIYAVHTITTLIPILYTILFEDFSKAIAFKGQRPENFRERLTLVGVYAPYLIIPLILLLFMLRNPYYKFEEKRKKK
Kind of assay: Displacement of [3H]DTG from sigma2 receptor in rat liver membranes at 1 uM after 120 mins by scintillation counting method relative to control. In kind it is cell membranes. On the technique in general: Loss of bound radioactivity is the signal in a displacement assay; it reports binding, not function.

The subject of assay [2] is T-cell. Kind of assay: Inhibition of PMA/ionomycin-stimulated C57BL/6 mouse T cells activation assessed as CD44-positive cells at 5 ug/ml treated for 48 hrs starting from 12 hrs post PMA/ionomycin stimulation by flow cytometry (reference value: 9.6%). More on the design: scale not given: the % may be the effect or the level left. In kind it is functional. (A flow cytometer gives signals particle by particle.)

For assay [3], the system named is Mus musculus. Kind of assay: Anti-inflammatory activity against C57BL/6 mouse model of MOG-induced autoimmune encephalomyelitis assessed as reduction in inflammatory foci in lumbar spinal cord at 100 uL of 20 uM solution administered ip starting from day 1 post immunization and measured 9 to 16 days post Mycobacterium tuberculosis H37Ra/MOG immunization by hematoxylin and eosin staining based microscopic method. The assay is classed as functional, organism-based. The method, boiled down:
(§1)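 C57BL/6 wild-type mice, 8–12 weeks old, were kept under SPF conditions and immunized with MOG peptide. From day 1 after immunization they received a daily ip injection of 100 µl of a 20 µM solution; controls received PBS. Clinical signs were checked daily. Tissues were taken at disease peak, days 12–15 after immunization.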

Assay [4] concerns Mus musculus. Kind of assay: Anti-inflammatory activity against C57BL/6 mouse model of MOG-induced autoimmune encephalomyelitis assessed as CD45-positive leukocytes at 100 uL of 20 uM solution administered ip starting from day 1 post immunization and measured 9 to 16 days post Mycobacterium tuberculosis H37Ra/MOG immunization by flow cytometry (reference value: 4.4%). The assay is classed as functional. The method, boiled down: as §1

In assay [5] the test system is T-cell. Kind of assay: Anti-inflammatory activity in PMA/ionomycin-stimulated C57BL/6 mouse T cells assessed as reduction in IFNgamma production at 5 ug/ml treated for 48 hrs starting from 12 hrs post PMA/ionomycin stimulation by flow cytometry. In kind it is functional, cell-based. The method, boiled down:
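Total T cells were isolated from wild-type mouse lymph nodes with a Pan T cell kit. Cells were activated 12 h with PMA (5 ng/ml) plus ionomycin (500 ng/ml), then cultured 48 h with compound or PBS. Analysis was by flow cytometry gated on CD3, with intracellular IFN-γ after permeabilization; n=5 mice.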

The test system of assay [6] is T-cell. Kind of assay: Inhibition of PMA/ionomycin-stimulated C57BL/6 mouse T cells activation assessed as CD69-positive cells at 5 ug/ml treated for 48 hrs starting from 12 hrs post PMA/ionomycin stimulation by flow cytometry (reference value: 37.2%). More on the design: scale not given: the % may be the effect or the level left. In kind it is functional.
Assay [7] relates to Mus musculus. Kind of assay: Anti-inflammatory activity against C57BL/6 mouse model of MOG-induced autoimmune encephalomyelitis assessed as reduction in TH17 cell population in lumbar spinal cord at 100 uL of 20 uM solution administered ip starting from day 1 post immunization and measured 9 to 16 days post Mycobacterium tuberculosis H37Ra/MOG immunization by immunofluorescence microscopic method. In kind it is functional, organism-based. The method, boiled down:
as §1

The subject of assay [8] is T-cell. Kind of assay: Immunomodulatory activity in PMA/ionomycin-stimulated human PBMC-derived T cells assessed as increase in IL-10 production at 5 ug/ml treated for 48 hrs starting from 12 hrs post PMA/ionomycin stimulation. In kind it is functional, cell-based. An outline of the steps:
(§2)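 Human PBMC-derived cells from healthy donors were activated with PMA (5 ng/ml) plus ionomycin (500 ng/ml), then cultured with compound or PBS. Cytokines were quantified in the culture supernatants; n=3 donors.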

Assay [9] has as its system Dendritic cell. Kind of assay: Immunomodulatory activity in PMA/ionomycin-stimulated C57BL/6 mouse bone marrow derived dendritic cells assessed as increase in IL-10 production at 5 ug/ml treated for 48 hrs starting from 12 hrs post PMA/ionomycin stimulation. In kind it is functional, cell-based.
The subject of assay [10] is Mus musculus. Kind of assay: Anti-inflammatory activity against C57BL/6 mouse model of MOG-induced autoimmune encephalomyelitis assessed as reduction in immune cell infiltration in to lumbar spinal cord at 100 uL of 20 uM solution administered ip starting from day 1 post immunization and measured 9 to 16 days post Mycobacterium tuberculosis H37Ra/MOG immunization by hematoxylin and eosin staining based microscopic method. In kind it is functional, organism-based. An outline of the steps:
as §1

For assay [11], the system named is Mus musculus. Kind of assay: Anti-inflammatory activity against C57BL/6 mouse model of MOG-induced autoimmune encephalomyelitis assessed as inhibition of development of clinical symptoms at 100 uL of 20 uM solution administered ip starting from day 1 post immunization and measured 9 to 16 days post Mycobacterium tuberculosis H37Ra/MOG immunization. The assay is classed as functional, organism-based. An outline of the steps:
as §1

Assay [12] deals with T-cell. Kind of assay: Anti-inflammatory activity in PMA/ionomycin-stimulated human PBMC-derived T cells assessed as reduction in IFNgamma production at 5 ug/ml treated for 48 hrs starting from 12 hrs post PMA/ionomycin stimulation by flow cytometry. The assay is classed as functional, cell-based. An outline of the steps:
(§3)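 PBMC were prepared from heparinized blood of healthy donors by Ficoll gradient, and DC or T cells were negatively enriched with magnetic kits. Cells were activated 12 h with PMA (5 ng/ml) plus ionomycin (500 ng/ml), then cultured 48 h with compound or PBS. Flow cytometry was gated on HLA-DR⁺CD11c⁺ for DC and CD3⁺ for T cells, with intracellular IFN-γ; n=3 donors.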

Assay [13] concerns Dendritic cell. Kind of assay: Anti-inflammatory activity in PMA/ionomycin-stimulated human PBMC-derived dendritic cells assessed as reduction in IFNgamma production at 5 ug/ml treated for 48 hrs starting from 12 hrs post PMA/ionomycin stimulation by flow cytometry. The assay is classed as functional, cell-based. The method, boiled down: as §3
The test system of assay [14] is Dendritic cell. Kind of assay: Immunomodulatory activity in PMA/ionomycin-stimulated human PBMC-derived dendritic cells assessed as increase in IL-10 production at 5 ug/ml treated for 48 hrs starting from 12 hrs post PMA/ionomycin stimulation. In kind it is functional, cell-based. The method, boiled down: as §2
The test system of assay [15] is Dendritic cell. Kind of assay: Anti-inflammatory activity in PMA/ionomycin-stimulated C57BL/6 mouse bone marrow derived dendritic cells assessed as reduction in IFNgamma production at 5 ug/ml treated for 48 hrs starting from 12 hrs post PMA/ionomycin stimulation by flow cytometry. In kind it is functional, cell-based. An outline of the steps: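 Bone marrow from tibias and femurs was cultured 9 days with GM-CSF (150 U/ml) and IL-4 (75 U/ml). From day 7 to day 9, cells were stimulated with PMA (5 ng/ml) plus ionomycin (500 ng/ml) with or without compound. On day 9, cells were gated on MHC-II⁺CD11c⁺ and stained for intracellular IFN-γ; n=5 mice.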

The test system of assay [16] is T-cell. Kind of assay: Immunomodulatory activity in PMA/ionomycin-stimulated C57BL/6 mouse T cells assessed as increase in IL-10 production at 5 ug/ml treated for 48 hrs starting from 12 hrs post PMA/ionomycin stimulation. In kind it is functional, cell-based. An outline of the steps: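 Mouse lymph-node T cells were activated 12 h with PMA (5 ng/ml) plus ionomycin (500 ng/ml), then cultured 48 h with compound or PBS. Secreted cytokines were measured in the culture supernatants; n=5 mice per group.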

Assay [17] has as its target T2, Sigma intracellular receptor 2 (Rattus norvegicus, UniProt Q5U3Y7).
T2 sequence (Q5U3Y7 whole entry): T1 sequence (whole entry)
Kind of assay: Displacement of [3H]DTG from sigma2 receptor in rat liver membranes after 120 mins by scintillation counting method. In kind it is cell membranes.

Regarding `COC(=O)N1CCN(C(=O)Cc2ccc(Cl)c(Cl)c2)[C@@H]2[C@@H](N3CCCC3)CCC[C@@H]21` (racemic), the inhibition (as a rule, the change of the read-out against control, counted positive when it falls) in assay [1] turned out to be 8%.
In assay [1], `O=C(Cc1ccc(Cl)c(Cl)c1)N1CCN(Cc2ccc(F)cc2)[C@H]2CCC[C@H](N3CCCC3)[C@H]21` (racemic) yielded an inhibition of 0%.
As to `O=C(Cc1ccc(Cl)c(Cl)c1)N1CCN(Cc2cn(CCF)nn2)[C@H]2CCC[C@H](N3CCCC3)[C@H]21` (racemic), the Activity in assay [2] is 10.4%; in assay [4], 0.2%; in assay [6] it was 14.8%. Moreover, the result in assay [3], in assay [5], in assay [7], in [8], in assay [9] and in assay [10] was Active. In addition, the result in assay [12], in assay [13], in [14], in assay [15] and in assay [16] was Active. This compound also gave an inhibition in assay [1] of 0%. In [11], the inhibition entry was “Active”.
Take `CCCCN1CCN(C(=O)Cc2ccc(Cl)c(Cl)c2)[C@@H]2[C@@H](N3CCCC3)CCC[C@@H]21` (racemic): the Ki (in general, a dissociation constant, usually derived from enzyme kinetics or from competition with a known ligand) in assay [17] was 1.3 µM.
In turn, `CC(C)(C)OC(=O)N1CCN(C(=O)Cc2ccc(Cl)c(Cl)c2)[C@@H]2[C@@H](N3CCCC3)CCC[C@@H]21` (racemic) came in with an inhibition in [1] of 16%.
Turning to `O=C(Cc1ccc(Cl)c(Cl)c1)N1CCN[C@H]2CCC[C@H](N3CCCC3)[C@H]21` (racemic), the figures for the Activity in assay [2], in assay [4] and in assay [6] were 7.6%, 0.5% and 25.6%, respectively. The result in assay [3], in [7] and in [10] was Active. In [1], this compound returned an inhibition of 5%. For the same compound, the inhibition result in [11] is “Active”. The result in assay [12] and in assay [13] was inactive.
Take `CN1CCN(C(=O)Cc2ccc(Cl)c(Cl)c2)[C@H]2[C@@H]1CCC[C@@H]2N1CCCC1`: in [1], the inhibition was determined as 4%.
`CCCN1CCN(C(=O)Cc2ccc(Cl)c(Cl)c2)[C@@H]2[C@@H](N3CCCC3)CCC[C@@H]21` (racemic) showed a Ki in [17] of 2.4 µM.
Take `O=C(Cc1ccc(Cl)c(Cl)c1)N1CCN(CCCCF)[C@H]2CCC[C@H](N3CCCC3)[C@H]21` (racemic): the inhibition in [1] was 8%.
Same read-out and setting: the figure for `O=C(Cc1ccc(Cl)c(Cl)c1)N1CCN(CCF)[C@H]2CCC[C@H](N3CCCC3)[C@H]21` (racemic) is 3%.
In [1], `CCN1CCN(C(=O)Cc2ccc(Cl)c(Cl)c2)[C@H]2[C@@H]1CCC[C@@H]2N1CCCC1` (relative stereo) registered an inhibition of 16%.
Same read-out and setting: as for `O=C(Cc1ccc(Cl)c(Cl)c1)N1CCN(C(=O)COCCF)[C@H]2CCC[C@H](N3CCCC3)[C@H]21` (relative stereo), the figure is 0%.
